# Laboratory results reported in ChEMBL document CHEMBL4219039, “Group-Based Optimization of Potent and Cell-Active Inhibitors of the von Hippel-Lindau (VHL) E3 Ubiquitin Ligase: Structure-Activity Relationships Leading to the Chemical Probe …” (J Med Chem, 2018).
# Activity calls are given as the source filed them. No cut-off for these calls is given here.
# Columns and labels:
# [1] = Passive permeability of the compound in pH 7.4 PBS at 10 uM after 5 hrs by UPLC-MS/MS method based PAMPA; format: ADME; details: pH 7.4, 5 h
# Summary of the method: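 Precoated PAMPA plate with lipid–oil–lipid trilayer filter. Compound at 10 μM in PBS pH 7.4 (≤5% DMSO) in the donor well, PBS in the acceptor well. Held 5 h at room temperature; both compartments quantified by UPLC-MS/MS. Pe calculated from peak areas; data accepted only if recovery exceeded 70%. Propranolol as control.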
# [2] = Chromatographic hydrophobicity index, log D of the compound at pH 7.4 by HPLC analysis; format: physicochemical; details: buffer
# Summary of the method: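 DMSO stocks (10 mM) diluted to 0.25 mM in 50:50 acetonitrile:water. Run on C18 HPLC at 20 °C, 1 mL/min. Mobile phase 10 mM ammonium acetate pH 7.4 with an acetonitrile gradient. Retention times calibrated against a standard mix of eleven reference compounds, then converted to CHIlogD.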
# [3] = target: T1, Von Hippel-Lindau disease tumor suppressor/Elongin B/Elongin C (Homo sapiens, UniProt P40337); assay: Displacement of FAM-labeled HIF-1alpha peptide from VBC (unknown origin) by fluorescence polarization assay
# T1 sequence (P40337 whole entry, looked up): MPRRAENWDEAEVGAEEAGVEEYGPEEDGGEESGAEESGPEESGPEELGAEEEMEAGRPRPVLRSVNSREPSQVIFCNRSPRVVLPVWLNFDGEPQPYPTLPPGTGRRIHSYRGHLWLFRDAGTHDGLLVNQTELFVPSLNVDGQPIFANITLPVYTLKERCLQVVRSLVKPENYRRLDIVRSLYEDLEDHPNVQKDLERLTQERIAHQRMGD
# [4] = target: T1, Von Hippel-Lindau disease tumor suppressor/Elongin B/Elongin C
# [5] = target: T2, Von Hippel-Lindau disease tumor suppressor/Elongin B/Elongin C (Homo sapiens) (UniProt P40337+Q15370+Q15369); assay: Inhibition of VBC in human HeLa cells assessed as HIF-1alpha stabilization by measuring HIF-1alpha protein levels at 50 uM after 2 hrs by Western blot analysis; format: cell-based; set-up: scale not given: the % may be the effect or the level left
# T2 sequence (P40337 whole entry, looked up): as above
# T2 sequence (Q15369 whole entry, looked up): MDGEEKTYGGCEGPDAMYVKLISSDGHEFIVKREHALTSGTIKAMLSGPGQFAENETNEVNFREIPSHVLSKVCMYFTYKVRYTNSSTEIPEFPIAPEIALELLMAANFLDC
# T2 sequence (Q15370 whole entry, looked up): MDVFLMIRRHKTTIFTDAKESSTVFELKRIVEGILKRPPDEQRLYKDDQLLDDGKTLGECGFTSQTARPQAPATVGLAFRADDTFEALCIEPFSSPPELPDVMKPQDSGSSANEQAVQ
# Summary of the method: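 HeLa (ATCC) grown in DMEM with 10% FBS, L-glutamine and penicillin/streptomycin at 37 °C; mycoplasma-tested. Treated 2 h in fresh medium, 1% DMSO as vehicle control. Lysed in RIPA buffer with protease inhibitors, SDS-PAGE, nitrocellulose blot. Anti-HIF-1α probed with β-actin as loading control, IRDye 800CW secondary for detection. Levels normalized to a reference VHL inhibitor.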
# HeLa [6] = assay: Antiproliferative activity against human HeLa cells assessed as reduction in cell proliferation at 150 uM incubated for 24 to 72 hrs by haemocytometry; format: cell-based
# [7] = target: T2, Von Hippel-Lindau disease tumor suppressor/Elongin B/Elongin C (Homo sapiens)
# [8] = target: T2, Von Hippel-Lindau disease tumor suppressor/Elongin B/Elongin C (Homo sapiens); remark: listed apart in the source
# [9] = target: T2, Von Hippel-Lindau disease tumor suppressor/Elongin B/Elongin C (Homo sapiens); assay: Inhibition of VBC in human HeLa cells expressing HRE-luciferase reporter gene assessed as reduction in HIF transcriptional activity at 1 to 250 uM after 24 hrs by luciferase reporter gene assay; format: cell-based
# [10] = target: T2, Von Hippel-Lindau disease tumor suppressor/Elongin B/Elongin C (Homo sapiens); assay: Binding affinity to VBC (unknown origin) assessed as association rate constant at 50 uM after 60 secs at 10 degC by surface plasmon resonance assay; format: protein-complex assay
# Summary of the method: (§1)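 SPR on a Biacore T100 at 10 and 20 °C against VBC complex. Ligand stock 50 μM in DMSO, 2-fold serial dilutions in SPR buffer (20 mM HEPES, 150 mM NaCl, 1 mM DTT, 0.005% Tween P20, pH 7.0). Kd taken as koff/kon.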
# [11] = target: T2, Von Hippel-Lindau disease tumor suppressor/Elongin B/Elongin C (Homo sapiens); assay: Binding affinity to VBC (unknown origin) assessed as dissociation rate constant at 50 uM after 160 secs at 20 degC by surface plasmon resonance assay; format: protein-complex assay; summary of the method: as §1
# [12] = target: T2, Von Hippel-Lindau disease tumor suppressor/Elongin B/Elongin C (Homo sapiens); assay: Binding affinity to VBC (unknown origin) assessed as dissociation rate constant at 50 uM after 160 secs at 10 degC by surface plasmon resonance assay; format: protein-complex assay; summary of the method: as §1
# [13] = Half life in plasma (unknown origin) at pH 7.4 at 50 uM up to 180 mins by UPLC-MS/MS analysis; format: ADME, cell-free
# Summary of the method: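 Compound at 50 μM incubated at 37 °C in prewarmed plasma buffered to pH 7.4 (70:30 plasma to buffer). Aliquots were taken at 0, 30, 60, 120 and 180 min and quenched in acetonitrile with donepezil internal standard. Samples were centrifuged and analysed by UPLC-MS/MS. The rate constant was fitted as exponential decay of the compound/internal standard peak-area ratio.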
# HeLa [14] = assay: Antiproliferative activity against human HeLa cells assessed as reduction in colony formation at 150 uM incubated for 24 hrs by crystal violet staining based assay; format: cell-based
# Summary of the method: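 HeLa cells, 500–2000 per well, seeded one day before exposure to 150 μM compound; 1% DMSO as vehicle control. Medium replaced after 24 h treatment, then grown a further week. Stained with 0.005% crystal violet in 25% methanol for 10 min at room temperature. Colonies counted on scanned plates.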
# [15] = Intrinsic clearance in CD1 mouse liver microsomes at 0.5 uM up to 30 mins by UPLC-MS/MS analysis; format: ADME, microsome; details: 0.5 h
# Summary of the method: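 Compound at 0.5 μM with female CD1 mouse liver microsomes (0.5 mg/mL) in 50 mM potassium phosphate pH 7.4, started with excess NADPH. Samples quenched in acetonitrile at 0, 3, 6, 9, 15 and 30 min; UPLC-MS/MS against internal standard. Decay rate constant converted to CLi assuming 52.5 mg microsomal protein/g liver. Verapamil as assay control.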
# [16] = target: T1, Von Hippel-Lindau disease tumor suppressor/Elongin B/Elongin C; remark: listed apart in the source
# [17] = target: T1, Von Hippel-Lindau disease tumor suppressor/Elongin B/Elongin C; remark: listed apart in the source
# [18] = target: T2, Von Hippel-Lindau disease tumor suppressor/Elongin B/Elongin C (Homo sapiens); assay: Binding affinity to VBC (unknown origin) assessed as association rate constant at 50 uM after 60 secs at 20 degC by surface plasmon resonance assay; format: protein-complex assay; summary of the method: as §1
permeability [1],chromatographic logD [2],Kd [3],Activity [5],SMILES,further results
0.01 ×10⁻⁶ cm/s,0.61,300 nM,20%,CC(=O)NC1(C(=O)N[C@H](C(=O)N2C[C@H](O)C[C@H]2C(=O)NCc2ccc(-c3scnc3C)cc2)C(C)(C)C)CC1,Kd [4]: 138 nM
,,200 nM,89%,Cc1ncsc1-c1ccc(CNC(=O)[C@@H]2C[C@@H](O)CN2C(=O)[C@@H](NC(=O)C(Cl)(Cl)Cl)C(C)(C)C)cc1,
,,4900 nM,12%,CC(=O)N1CC(C(=O)N[C@H](C(=O)N2C[C@H](O)C[C@H]2C(=O)NCc2ccc(-c3scnc3C)cc2)C(C)(C)C)C1,
0.03 ×10⁻⁶ cm/s,0.71,320 nM,34%,Cc1ncsc1-c1ccc(CNC(=O)[C@@H]2C[C@@H](O)CN2C(=O)[C@@H](NC(=O)C2COC2)C(C)(C)C)cc1,Kd [4]: 230 nM
,,370 nM,46%,"Cc1ncsc1-c1ccc(CNC(=O)[C@@H]2C[C@@H](O)CN2C(=O)[C@@H](NC(=O)C2(F)CC2)C(C)O)cc1 (single isomer, unassigned)",
,,,,Cc1ncsc1-c1ccc(CNC(=O)[C@@H]2C[C@H](O)CN2C(=O)[C@@H](NC(=O)C2(F)CC2)C(C)(C)C)cc1,Activity (HeLa [6]): Toxic; Activity (HeLa [14]): Toxic
,,6500 nM,12%,Cc1ncsc1-c1ccc(CNC(=O)[C@@H]2C[C@@H](O)CN2C(=O)[C@@H](NC(=O)OC(C)(C)C)C(C)(C)C)cc1,
1.16 ×10⁻⁶ cm/s,1.3,250 nM,138%,Cc1ncsc1-c1ccc(CNC(=O)[C@@H]2C[C@@H](O)CN2C(=O)[C@@H](NC(=O)C2CCC2)C(C)(C)C)cc1,T1/2 [7]: 4.95 s; Kd [16]: 271 nM; Kd [17]: 233 nM; K [10]: 5.17 ×10⁵ /M/s; Kd [4]: 210 nM; K [11]: 0.256 s⁻¹; K [18]: 1.1 ×10⁶ /M/s; K [12]: 0.14 s⁻¹; half-life at 50 µM [13]: > 3 h; intrinsic clearance (CLint) [15]: 3 mL/min/g
,,770 nM,19%,Cc1ncsc1-c1ccc(CNC(=O)[C@@H]2C[C@@H](O)CN2C(=O)[C@@H](NC(=O)C(C)(C)F)C(C)(C)C)cc1,
,,,,Cc1ncsc1-c1ccc(CNC(=O)[C@@H]2C[C@H](O)CN2C(=O)[C@@H](NC(=O)C2(C#N)CC2)C(C)(C)C)cc1,Activity (HeLa [6]): Non-Toxic; Activity (HeLa [14]): Non-Toxic
,,500 nM,28%,Cc1ncsc1-c1ccc(CNC(=O)[C@@H]2C[C@@H](O)CN2C(=O)[C@@H](NC(=O)C2CC(=O)C2)C(C)(C)C)cc1,
0.61 ×10⁻⁶ cm/s,1.14,170 nM,105%,Cc1ncsc1-c1ccc(CNC(=O)[C@@H]2C[C@@H](O)CN2C(=O)[C@@H](NC(=O)C2CC2)C(C)(C)C)cc1,Kd [4]: 132 nM
,,270 nM,95%,Cc1ncsc1-c1ccc(CNC(=O)[C@@H]2C[C@@H](O)CN2C(=O)[C@@H](NC(=O)C(F)(F)F)C(C)(C)C)cc1,
1.5 ×10⁻⁶ cm/s,1.34,170 nM,156%,CC(=O)C1(C(=O)N[C@H](C(=O)N2C[C@H](O)C[C@H]2C(=O)NCc2ccc(-c3scnc3C)cc2)C(C)(C)C)CC1,T1/2 [7]: 10 s; T1/2 [8]: 4.1 s; Kd [16]: 115 nM; Kd [17]: 97 nM; K [10]: 6 ×10⁵ /M/s; Kd [4]: 106 nM; K [11]: 0.169 s⁻¹; K [18]: 8.2 ×10⁵ /M/s; K [12]: 0.069 s⁻¹; half-life at 50 µM [13]: > 3 h; intrinsic clearance (CLint) [15]: 2.5 mL/min/g
,,450 nM,65%,Cc1ncsc1-c1ccc(CNC(=O)[C@@H]2C[C@@H](O)CN2C(=O)[C@@H](NC(=O)CC(C)(C)C)C(C)(C)C)cc1,
,,,26%,CC(=O)N(C)[C@H](C(=O)N1C[C@H](O)C[C@H]1C(=O)NCc1ccc(-c2scnc2C)cc1)C(C)(C)C,
,,1400 nM,33%,Cc1ncsc1-c1ccc(CNC(=O)[C@@H]2C[C@@H](O)CN2C(=O)[C@@H](N2CCCC2=O)C(C)(C)C)cc1,

SMILES,permeability [1],chromatographic logD [2],Kd [3],Activity [5],further results
Cc1ncsc1-c1ccc(CNC(=O)[C@@H]2C[C@@H](O)CN2C(=O)[C@@H](NC(=O)CO)C(C)(C)C)cc1,0.01 ×10⁻⁶ cm/s,0.65,200 nM,16%,Kd [4]: 105 nM
Cc1ncsc1-c1ccc(CNC(=O)[C@@H]2C[C@@H](O)CN2C(=O)[C@@H](NC(=O)C2(F)CC2)C(C)(C)C)cc1,2.71 ×10⁻⁶ cm/s,1.63,,175%,Activity (HeLa [6]): Toxic; T1/2 [7]: 11.9 s; T1/2 [8]: 7.07 s; inhibition [9]: Active; K [10]: 2.4 ×10⁶ /M/s; K [11]: 0.098 s⁻¹; K [12]: 0.058 s⁻¹; half-life at 50 µM [13]: > 3 h; Activity (HeLa [14]): Toxic; intrinsic clearance (CLint) [15]: 2.9 mL/min/g
CC(=O)N[C@H](C(=O)N1C[C@H](O)C[C@H]1C(=O)NCc1ccc(-c2scnc2C)cc1)C(C)(C)C,0.12 ×10⁻⁶ cm/s,0.9,,100%,half-life at 50 µM [13]: > 3 h; intrinsic clearance (CLint) [15]: 0.7 mL/min/g
CCC(=O)N[C@H](C(=O)N1C[C@H](O)C[C@H]1C(=O)NCc1ccc(-c2scnc2C)cc1)C(C)(C)C,,,,98%,
CC(=O)N[C@@H](C)C(=O)N1C[C@H](O)C[C@H]1C(=O)NCc1ccc(-c2scnc2C)cc1,,,,12%,
Cc1ncsc1-c1ccc(CNC(=O)[C@@H]2C[C@@H](O)CN2C(=O)[C@@H](NC(=O)C2(C#N)CC2)C(C)(C)C)cc1,1.94 ×10⁻⁶ cm/s,1.4,,190%,Activity (HeLa [6]): Non-Toxic; half-life at 50 µM [13]: > 3 h; Activity (HeLa [14]): Non-Toxic; intrinsic clearance (CLint) [15]: 3.1 mL/min/g
